One may read the MIC as the lowest concentration found to suppress growth. A word on the MIC90: it is the lowest concentration that inhibits either 90% of growth or 90% of the strains tested, depending on the study. Read a low MIC90 as higher susceptibility.

Test [1] has as its system Mycolicibacterium smegmatis. The experiment in a line: Antimicrobial activity against Mycobacterium smegmatis expressing EmbC D280G mutant gene after 48 hrs by agar proportion method. It is filed as functional.
The test system of test [2] is Mycolicibacterium smegmatis. The experiment in a line: Antimicrobial activity against Mycobacterium smegmatis expressing EmbC M286I mutant gene at 32 ug/ml. The test is classed as functional, organism-based.
Test [3] deals with Mycolicibacterium smegmatis. The experiment in a line: Antimicrobial activity against Mycobacterium smegmatis expressing EmbC M286L mutant gene at 32 ug/ml after 48 hrs. The test is classed as functional, organism-based.
The subject of test [4] is Mycolicibacterium smegmatis. Kind of test: Antimicrobial activity against Mycobacterium smegmatis expressing EmbC M286V mutant gene at 32 ug/ml after 48 hrs. The test is classed as functional, organism-based.
In test [5] the test system is Mycolicibacterium smegmatis. Kind of test: Antimicrobial activity against Mycobacterium smegmatis expressing EmbC D280G mutant gene at 32 ug/ml after 48 hrs. The test is classed as functional, organism-based.
The test system of test [6] is Mycobacterium tuberculosis. The experiment in a line: Antimicrobial activity against Mycobacterium tuberculosis embA gene after 48 hrs by agar proportion method. The test is classed as functional.
Test [7] concerns Mycobacterium tuberculosis. The experiment in a line: Inhibition of Mycobacterium tuberculosis EmbC assessed as effect on LAM production at 1 ug/ml after 2 hrs by immunoblotting. The procedure, abridged: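 M. tuberculosis grown in 7H9 plus 10% OADC with hygromycin 100 µg/ml, kanamycin 20 µg/ml and EMB 0 to 128 µg/ml for 14 days. Cells extracted in phenol-water (1:1) at 80°C for 2 h, then chloroform added. Aqueous phase run on denaturing, nonreducing acrylamide gels with periodic acid-Schiff staining or CS-35 anti-LAM immunoblot.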

In test [8] the test system is T1, Probable arabinosyltransferase A (Mycobacterium smegmatis (strain ATCC 700084 / mc(2)155)), A0R612 [D280G].
T1 sequence (whole entry): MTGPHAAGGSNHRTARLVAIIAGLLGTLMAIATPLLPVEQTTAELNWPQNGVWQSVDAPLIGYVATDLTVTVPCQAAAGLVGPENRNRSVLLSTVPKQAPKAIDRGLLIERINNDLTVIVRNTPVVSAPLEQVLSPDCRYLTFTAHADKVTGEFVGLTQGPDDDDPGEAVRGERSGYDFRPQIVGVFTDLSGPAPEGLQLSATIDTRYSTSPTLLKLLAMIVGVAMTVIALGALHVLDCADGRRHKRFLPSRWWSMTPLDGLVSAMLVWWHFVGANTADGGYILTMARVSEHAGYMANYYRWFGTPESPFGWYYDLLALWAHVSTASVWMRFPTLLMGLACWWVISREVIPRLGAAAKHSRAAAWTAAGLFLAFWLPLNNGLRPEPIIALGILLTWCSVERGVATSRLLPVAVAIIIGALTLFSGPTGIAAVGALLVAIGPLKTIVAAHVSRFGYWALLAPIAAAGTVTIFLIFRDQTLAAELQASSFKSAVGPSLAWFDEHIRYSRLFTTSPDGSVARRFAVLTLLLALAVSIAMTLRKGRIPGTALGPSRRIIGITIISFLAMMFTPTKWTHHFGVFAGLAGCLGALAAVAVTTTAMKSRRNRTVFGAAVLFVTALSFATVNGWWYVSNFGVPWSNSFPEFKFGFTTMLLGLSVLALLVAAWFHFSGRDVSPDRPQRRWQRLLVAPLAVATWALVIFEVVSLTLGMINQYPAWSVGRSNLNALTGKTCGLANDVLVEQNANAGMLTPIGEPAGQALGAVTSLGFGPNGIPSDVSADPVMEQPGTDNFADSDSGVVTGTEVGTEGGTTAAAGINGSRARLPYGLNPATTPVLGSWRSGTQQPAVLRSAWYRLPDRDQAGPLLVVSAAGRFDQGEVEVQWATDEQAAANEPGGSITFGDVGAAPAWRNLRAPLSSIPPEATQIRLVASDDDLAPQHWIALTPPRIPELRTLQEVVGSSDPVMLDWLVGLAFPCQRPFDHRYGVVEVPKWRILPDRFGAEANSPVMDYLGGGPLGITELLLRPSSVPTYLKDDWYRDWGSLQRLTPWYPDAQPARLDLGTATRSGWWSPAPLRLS
Kind of test: Inhibition of Mycobacterium smegmatis EmbC D280G mutant assessed as effect on LAM production at 32ug/ml after 2 hrs by immunoblotting. The conditions noted are these: Mycolicibacterium smegmatis. Background: A western blot detects proteins with antibodies after separation by electrophoresis.

Test [9] deals with Mycobacterium tuberculosis. Kind of test: Antimicrobial activity against Mycobacterium tuberculosis expressing EmbC gene after 48 hrs by agar proportion method. The test is classed as functional.
Test [10] relates to Mycobacterium tuberculosis. Kind of test: Antimicrobial activity against Mycobacterium tuberculosis expressing EmbC gene after 48 hrs. The test is classed as functional.
The subject of test [11] is Mycolicibacterium smegmatis. Kind of test: Antimicrobial activity against Mycobacterium smegmatis expressing EmbC gene after 48 hrs by agar proportion method. The test is classed as functional, organism-based.
Test [12] has as its system Mycolicibacterium smegmatis. The experiment in a line: Antimicrobial activity against Mycobacterium smegmatis expressing EmbC M286I mutant gene after 48 hrs by agar proportion method. The test is classed as functional.
For test [13], the system named is Mycolicibacterium smegmatis. Kind of test: Antimicrobial activity against Mycobacterium smegmatis expressing EmbC M286L mutant gene after 48 hrs by agar proportion method. The test is classed as functional.
For test [14], the system named is Mycolicibacterium smegmatis. Kind of test: Antimicrobial activity against Mycobacterium smegmatis expressing EmbC M286V mutant gene after 48 hrs by agar proportion method. It is filed as functional.

≈ marks a conversion by molar mass, not a printed value. Calls of active or inactive are those of the source. The calls are words filed in the database; no cut-off is given here.

For the molecule `CC[C@@H](CO)NCCN[C@@H](CC)CO` [ETHAMBUTOL], the MIC in test [1] is 64 µg/mL (≈ 313 µM); in test [6] it was 3 µg/mL (≈ 14.7 µM); in [10] it was 3 µg/mL (≈ 14.7 µM); in [12] it was 32 µg/mL (≈ 157 µM); in test [13], 64 µg/mL (≈ 313 µM); in test [14], 32 µg/mL (≈ 157 µM). For the same molecule, the outcome in test [2], in [3], in [4] and in test [5] was inactive. The inhibition result in test [7] and in test [8] was “Active” in each case. In test [9], the MIC90 is 1 µg/mL (≈ 4.89 µM). For the same molecule, in [11], the MIC entry was “inactive”.

(Values after ChEMBL document CHEMBL1649213, “The arabinosyltransferase EmbC is inhibited by ethambutol in Mycobacterium tuberculosis” (2009).)
